{"source": "ChEMBL document CHEMBL1159367", "about": "“Antineoplastic agents. 485. Isolation and structure of cribrostatin 6, a dark blue cancer cell growth inhibitor from the marine sponge Cribrochalina sp” (2003)", "assay_type_in_all_cases": "functional", "key": {"Enterococcus faecalis [1]": {"test_system": "Enterococcus faecalis", "test": "Antimicrobial activity against Enterococcus faecalis ATCC 29212 isolate by broth microdilution susceptibility assay", "method_in_brief": "(§1)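 Broth microdilution susceptibility testing following established reference methods. MIC was taken as the lowest compound concentration giving complete inhibition of visible growth, with wells optically clear.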"}, "DU-145": {"test_system": "DU-145", "test": "Growth inhibition of human DU145 cells"}, "KM-20L2": {"test_system": "KM-20L2", "test": "Growth inhibition of human KM20L2 cells"}, "Neisseria gonorrhoeae": {"test_system": "Neisseria gonorrhoeae", "test": "Antimicrobial activity against Neisseria gonorrhoeae ATCC 49226 by broth microdilution susceptibility assay"}, "Streptococcus": {"test_system": "Streptococcus", "test": "Antimicrobial activity against Streptococcus isolate by broth microdilution susceptibility assay"}, "Streptococcus pneumoniae [2]": {"test_system": "Streptococcus pneumoniae", "test": "Antimicrobial activity against Streptococcus pneumoniae ATCC 6303 by broth microdilution susceptibility assay"}, "Staphylococcus aureus [3]": {"test_system": "Staphylococcus aureus", "test": "Antimicrobial activity against methicillin-resistant Staphylococcus aureus isolate by broth microdilution susceptibility assay", "method_in_brief": "as §1"}, "MCF7": {"test_system": "MCF7", "test": "Growth inhibition of human MCF7 cells"}, "Enterococcus faecalis [4]": {"test_system": "Enterococcus faecalis", "test": "Antimicrobial activity against vancomycin-resistant Enterococcus faecalis isolate by broth microdilution susceptibility assay", "method_in_brief": "as §1"}, "Streptococcus pneumoniae [5]": {"test_system": "Streptococcus pneumoniae", "test": "Antimicrobial activity against Streptococcus pneumoniae isolate by broth microdilution susceptibility assay"}, "Bacillus subtilis": {"test_system": "Bacillus subtilis", "test": "Antimicrobial activity against Bacillus subtilis isolate by broth microdilution susceptibility assay"}, "Staphylococcus aureus [6]": {"test_system": "Staphylococcus aureus", "test": "Antimicrobial activity against Staphylococcus aureus ATCC 29213 by broth microdilution susceptibility assay", "method_in_brief": "as §1"}, "Cryptococcus neoformans": {"test_system": "Cryptococcus neoformans", "test": "Antimicrobial activity against Cryptococcus neoformans ATCC 90112 by broth microdilution susceptibility assay"}, "BXPC-3": {"test_system": "BXPC-3", "test": "Growth inhibition of human BxPC3 cells"}, "NCI-H460": {"test_system": "NCI-H460", "test": "Growth inhibition of human NCI-H460 cells"}, "P388": {"test_system": "P388", "test": "Growth inhibition of mouse P388 cells"}, "Micrococcus luteus": {"test_system": "Micrococcus luteus", "test": "Antimicrobial activity against Micrococcus luteus Presque Isle 456 by broth microdilution susceptibility assay"}, "Escherichia coli": {"test_system": "Escherichia coli", "test": "Antimicrobial activity against Escherichia coli ATCC 25922 by broth microdilution susceptibility assay"}, "[7]": {"test_system": "Stenotrophomonas maltophilia", "test": "Antimicrobial activity against Stenotrophomonas maltophilia ATCC 13637 by broth microdilution susceptibility assay"}, "Streptococcus pneumoniae [8]": {"test_system": "Streptococcus pneumoniae", "test": "Antimicrobial activity against penicillin-resistant Streptococcus pneumoniae isolate by broth microdilution susceptibility assay", "method_in_brief": "as §1"}, "Enterobacter cloacae": {"test_system": "Enterobacter cloacae", "test": "Antimicrobial activity against Enterobacter cloacae ATCC 13047 by broth microdilution susceptibility assay"}, "Candida albicans": {"test_system": "Candida albicans", "test": "Antimicrobial activity against Candida albicans ATCC 90028 by broth microdilution susceptibility assay"}, "SF-268": {"test_system": "SF-268", "test": "Growth inhibition of human SF268 cells"}}}
{"smiles": "CCOC1=C(C)C(=O)c2ccn3c(C)ncc3c2C1=O", "note": "[CRIBROSTATIN 6]", "values": [{"measurement": "MIC", "setting": "Enterococcus faecalis [1]", "value": 32, "unit": "µg/mL"}, {"measurement": "GI50", "setting": "DU-145", "value": 0.38, "unit": "µg/mL"}, {"measurement": "GI50", "setting": "KM-20L2", "value": "> 1", "unit": "µg/mL"}, {"measurement": "MIC", "setting": "Neisseria gonorrhoeae", "value": 0.0625, "unit": "µg/mL"}, {"measurement": "MIC", "setting": "Streptococcus", "value": 16, "unit": "µg/mL"}, {"measurement": "MIC", "setting": "Streptococcus pneumoniae [2]", "value": 0.5, "unit": "µg/mL"}, {"measurement": "MIC", "setting": "Staphylococcus aureus [3]", "value": 16, "unit": "µg/mL"}, {"measurement": "GI50", "setting": "MCF7", "value": 0.21, "unit": "µg/mL"}, {"measurement": "MIC", "setting": "Enterococcus faecalis [4]", "value": 32, "unit": "µg/mL"}, {"measurement": "MIC", "setting": "Streptococcus pneumoniae [5]", "value": 1, "unit": "µg/mL"}, {"measurement": "MIC", "setting": "Bacillus subtilis", "value": 2, "unit": "µg/mL"}, {"measurement": "MIC", "setting": "Staphylococcus aureus [6]", "value": 16, "unit": "µg/mL"}, {"measurement": "MIC", "setting": "Cryptococcus neoformans", "value": 2, "unit": "µg/mL"}, {"measurement": "GI50", "setting": "BXPC-3", "value": "> 1", "unit": "µg/mL"}, {"measurement": "GI50", "setting": "NCI-H460", "value": "> 1", "unit": "µg/mL"}, {"measurement": "GI50", "setting": "P388", "value": 0.29, "unit": "µg/mL"}, {"measurement": "EC50", "setting": "P388; read-out: ED50 (the source's name)", "value": 0.3, "unit": "µg/mL"}, {"measurement": "MIC", "setting": "Micrococcus luteus", "value": 16, "unit": "µg/mL"}, {"measurement": "MIC", "setting": "Escherichia coli", "value": "> 64", "unit": "µg/mL"}, {"measurement": "MIC", "setting": "[7]", "value": "> 64", "unit": "µg/mL"}, {"measurement": "MIC", "setting": "Streptococcus pneumoniae [8]", "value": 2, "unit": "µg/mL"}, {"measurement": "MIC", "setting": "Enterobacter cloacae", "value": "> 64", "unit": "µg/mL"}, {"measurement": "MIC", "setting": "Candida albicans", "value": 64, "unit": "µg/mL"}, {"measurement": "GI50", "setting": "SF-268", "value": 0.24, "unit": "µg/mL"}]}
